Consider 18 compounds from PubChem BioAssay.

A short description of assay [1]: S. cerevisiae growth inhibition in permissive medium (OD615), pilot counter-assay for S. cerevisiae lifespan shortening project, permissive growth control (AID 705;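 active = growth inhibition above 25% in both replicates, a cutoff set 3 SD above the mean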). Conditions: OD615, 24 h, at 10 µM, active compounds read high. A digest of the protocol:
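Timing: 24 h exposure, 30 °C / Material: Saccharomyces cerevisiae strain carrying genetically modified DeaD replicative-lifespan system / Signal: OD at 615 nm / Compound: 10 µM single dose, 0.25% DMSO / Medium: SC raffinose/galactose permissive medium / Evaluation: reduction in yeast growth (OD615)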

A short description of assay [2]: S. cerevisiae growth inhibition in restrictive medium, OD615, pilot screen, restrictive growth control, yeast lifespan reduction project (AID 706;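 active = growth inhibition above a set limit, 3 SD over mean compound inhibition, in both replicates, cut at about 43% in these data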;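 also: modified DeaD lifespan yeast strain shifted to restrictive glucose medium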). Conditions: OD615, 48 h, at 10 µM, active compounds read high. The method in brief:
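System: Engineered S. cerevisiae DeaD strain | Detection: OD615 | Buffer or medium: CSMM-D glucose medium | Doses: 10 µM compound, 0.25% DMSO | Timing: 4 h pre-growth plus 48 h compound exposure, 30 °C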

The nature of assay [3]: doxorubicin toxicity protection in MRP-1 cells – H69AR cells, CellTiter-Glo, duplicate, MRP-1 activator project, pilot screen (AID 807;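 active = viability increase at or above a cutoff of the median across tested compounds plus 3 SD, cut at about 8.5% in these data, passing the limit was not always enough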;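 also: compound pretreatment 18-22 h then 72 h combined with doxorubicin; 0% = doxorubicin alone and 100% = vehicle without doxorubicin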). Conditions: H69AR viability with doxorubicin, CellTiter-Glo luminescence; at 10 µM; active compounds read high.
A short description of assay [4]: viability of HCT116 without oncogenic beta-catenin – human colon tumor cells, pilot screen (AID 823;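 active = cell viability at or below a set limit in both duplicate runs, the limit being the all-compound median minus 4 SD, cut at about 23% in these data, passing the limit was not always enough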;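 also: 0% = wells killed by 20 µM Hyamine and 100% = untreated DMSO cell wells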). Conditions: HCT116 beta-catenin knockout viability, CellTiter-Glo, 60 h; at 10 µM; active compounds read low.
Assay [5] is described as follows: viability of PTEN-null HCT116 cells – cell-based, HCT116 clonal line, CellTiter-Glo, pilot screen (AID 824;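 active = viability at or below 27.92% in each of two runs, the all-compound median minus 4 SD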;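 also: 0% = 20 µM Hyamine control and 100% = vehicle cell control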). Conditions: HCT116 PTEN-deleted viability, 60 h, at 10 µM, active compounds read low. Background: Cellular ATP, detected with luciferase, serves as a proxy for viable cell number.
Assay [6] is described as follows: RAM pathway blockade in budding yeast – dse1pr::URA3 reporter, 5-FOA selection, pilot screen (AID 869;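 active = inhibition over a set limit, the all-compound mean plus 3 SD, in both replicate runs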;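 also: 0% = DMSO wells with no growth and 100% = 10 µM 1-NA-PP1 with full growth; RAM network block rescues cells from 5-FOA so hits raise OD615 growth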). Conditions: S. cerevisiae dse1pr::URA3 5-FOA growth, OD615, 2 d; at 10 µM; active compounds read high; strain carries analog-sensitive mutant Cbk1 kinase.
Assay [7] can be described thus: RAM signaling pathway blockade in yeast – S. cerevisiae, Pdr1DBD-CYC8 efflux-inhibited sensitized strain, primary screen (AID 1298).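 Also: 0% = DMSO untreated cells without growth and 100% = 10 µM 1-NA-PP1 full growth; higher means more yeast growth rescued from 5-FOA killing.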 Conditions: S. cerevisiae cbk1-as DSE1-URA3 strain, 5-FOA growth OD615, 2 d; at 50 µM; active compounds read high.

SMILES strings stand for the structures. Values without a mark were called inactive. Results filed as inconclusive are left out. Active and inactive are the calls of the source.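 The calls were made as follows, unless noted: active = RAM network inhibition above 8.4% in each of two replicates, 3 SD over the compound average; inconclusive = above 8.4% inhibition in only one replicate; inactive = 8.4% inhibition or less in each replicate.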

The term viability denotes a read-out of living cells in per cent, often relative to untreated cells. The term inhibition denotes the drop in the measured response relative to a control, in per cent. On to `COc1ccc(-n2c(Cc3cccn3C)nnc2SCC(=O)NC2CCCC2)cc1`, for which the growth inhibition in assay [1] is -6.13%; in assay [2], 5.99%. Besides, the viability increase in assay [3] was 0.53%. Moreover, the viability in assay [4] was 94.1%; in assay [5] it was 92.4%. Further, the inhibition in assay [6] was 0.835%. Also, in assay [7], the RAM network inhibition is 3.89%.
In the case of `CC1(C)CC(=O)C2=C(C1)Nc1ccccc1NC2c1ccccn1` (stereo unspecified), the growth inhibition in assay [1] is 11.4%; in assay [2], 3.1%. For the same compound, in assay [3], the viability increase is -3.1%. The viability is 100% in assay [4] and 95.4% in assay [5]. The inhibition in assay [6] was 0.245%. Besides, the RAM network inhibition in assay [7] was 3.12%.
With `COc1ccc(NC(=O)N2CCC(c3ccccc3)C2)c(OC)c1` (stereo unspecified), the figures for the growth inhibition in assay [1] and in assay [2] were -3.06% and 9.96%, respectively. Moreover, the viability increase in assay [3] is 1.59%. For the same compound, the viability in assay [4] is 90.9%; in assay [5] it was 90.2%. The inhibition in assay [6] was 0.67%. Further, the RAM network inhibition in assay [7] is -1.49%.
For `O=C(Cn1c(=O)sc2ccccc21)Nc1ccccc1C(=O)O`, the growth inhibition is -3.71% in assay [1] and 0.435% in assay [2]. For the same compound, the viability increase in assay [3] was 1.36%. Besides, the viability in assay [4] is 102%; in assay [5] it was 96.7%. Moreover, the inhibition in assay [6] was 3.53%. The RAM network inhibition in assay [7] was 2.02%.
Consider `COc1cccc(CNC(=O)C2CCN(S(=O)(=O)c3cccc4cccnc34)CC2)c1`, for which the results for the growth inhibition in assay [1] and in assay [2] were -10.5% and -2.92%, respectively. The viability increase in assay [3] is -1.45%. Moreover, the values for the viability in assay [4] and in assay [5] were 100% and 97.5%, respectively. Besides, the inhibition in assay [6] is 2.88%. Besides, the RAM network inhibition in assay [7] was 3.03%.
As to `COc1ccc2cc3c(N)nn(C(=O)Cc4ccccc4OC)c3nc2c1`, the values for the growth inhibition in assay [1] and in assay [2] were 10.1% and 17.7%, respectively. Further, the viability increase in assay [3] was -8.54%. Moreover, the viability in assay [4] is 2.78% (active); in assay [5], 5.52% (active). Besides, the inhibition in assay [6] was 0.65%. Further, in assay [7], the RAM network inhibition was 2.84%.
Turning to `Cc1cccc(Cn2c(N3CCCCC3C)nc3c2c(=O)[nH]c(=O)n3C)c1` (stereo unspecified), the growth inhibition was -17.5% in assay [1] and -16.4% in assay [2]. In addition, the viability increase in assay [3] is -5.08%. Also, the viability in assay [4] was 89.3%; in assay [5], 78%. Further, the inhibition in assay [6] was 0.805%. Also, the RAM network inhibition in assay [7] was 2.4%.
As to `CCOc1ccc(C2CC(c3ccc(F)cc3)Nc3nc(N)nn32)cc1` (stereo unspecified), the growth inhibition in assay [1] is 4.3%; in assay [2], 6.27%. Further, in assay [3], the viability increase was 2.97%. For the same compound, the viability is 105% in assay [4] and 101% in assay [5]. Moreover, the inhibition in assay [6] was 0.7%. Further, in assay [7], the RAM network inhibition is 0.88%.
Regarding `CCOC(=O)c1c(NC(=O)CN2CCCCC2)sc2c1CCCC2O` (stereo unspecified), the growth inhibition was -10.4% in assay [1] and -0.48% in assay [2]. Moreover, the viability increase in assay [3] is -4.26%. Also, the viability in assay [4] is 70.3%; in assay [5] it was 65.2%. Moreover, in assay [6], the inhibition is -0.195%. Also, the RAM network inhibition in assay [7] was 4.1%.
Consider `CC1CCN(c2c(NCc3ccc(C(=O)NCC4COc5ccccc5O4)cc3)c(=O)c2=O)CC1` (stereo unspecified), for which the growth inhibition was 2.94% in assay [1] and 14.3% in assay [2]. The viability increase in assay [3] was -2.96%. Besides, the viability in assay [4] was 86.2%; in assay [5], 96.2%. Moreover, the inhibition in assay [6] is 0.785%. The RAM network inhibition in assay [7] is 4.87%.
In the case of `Cc1cc(S(=O)(=O)N2CCN(c3ccc(F)cc3)CC2)c(C)s1`, the growth inhibition is -13.9% in assay [1] and -7.43% in assay [2]. For the same compound, the viability increase in assay [3] was -3.11%. The viability is 60.9% in assay [4] and 60.3% in assay [5]. For the same compound, the inhibition in assay [6] is 1.69%. Moreover, in assay [7], the RAM network inhibition is 9.84%.
Consider `CCOC(=O)c1ccc(Nc2cc(C)nc(-c3ccccc3O)n2)cc1`, for which the growth inhibition in assay [1] was -6.03%; in assay [2] it was -3.53%. Further, the viability increase in assay [3] was 1.42%. Further, the viability was 78.5% in assay [4] and 75.8% in assay [5]. Besides, the inhibition in assay [6] is -0.345%. In assay [7], the RAM network inhibition was 1.54%.
Consider `COc1ccc(C2CCCN2C(=O)Nc2ccc(F)cc2)cc1OC` (stereo unspecified), for which the growth inhibition was -6.66% in assay [1] and -5.24% in assay [2]. The viability increase in assay [3] was 1.33%. Further, the viability in assay [4] was 98.8%; in assay [5], 88.2%. Moreover, the inhibition in assay [6] was 2.6%. Further, the RAM network inhibition in assay [7] is 3.45%.
For the compound `Cc1c(NC2=C(Cl)C(=O)N(c3ccccc3)C2=O)c(=O)n(-c2ccccc2)n1C`, the growth inhibition is 8.25% in assay [1] and 28.3% in assay [2]. For the same compound, in assay [3], the viability increase is -6.66%. For the same compound, the viability in assay [4] is 90.7%; in assay [5], 94.4%. In assay [6], the inhibition is 1.42%. Moreover, the RAM network inhibition in assay [7] is 3.28%.
Regarding `CCN1C(=O)CSc2ccc(C(=O)OC)cc21`, the growth inhibition was -6.5% in assay [1] and -12.7% in assay [2]. Besides, the viability increase in assay [3] was -1.33%. In addition, the viability was 95.6% in assay [4] and 90.3% in assay [5]. The inhibition in assay [6] is 1.39%. The RAM network inhibition in assay [7] was -0.69%.
For the compound `O=C(Cc1ccccc1)n1nc(-c2ccccc2)nc1NCc1ccco1`, the growth inhibition in assay [1] is -16.6%; in assay [2] it was -14.8%. Also, in assay [3], the viability increase was -2.03%. Besides, the values for the viability in assay [4] and in assay [5] were 99.5% and 98.1%, respectively. In addition, the inhibition in assay [6] was 1.27%. The RAM network inhibition in assay [7] was 4.38%.
Regarding `O=C(Cn1c(CN2CCCCC2)nc2ccccc2c1=O)NC1CCCCC1`, the growth inhibition was -7.65% in assay [1] and -24.4% in assay [2]. Besides, the viability increase in assay [3] is -2.4%. Moreover, the viability in assay [4] is 95.4%; in assay [5], 88%. Besides, the inhibition in assay [6] is -0.59%. For the same compound, the RAM network inhibition in assay [7] is -1.71%.
For the compound `O=C(NCc1cccnc1)NC1(c2ccccc2)CC1`, the growth inhibition in assay [1] is -2.17%; in assay [2], -17.7%. Besides, the viability increase in assay [3] was 0.15%. Moreover, the viability was 106% in assay [4] and 100% in assay [5]. Also, in assay [6], the inhibition is 0.49%. Moreover, the RAM network inhibition in assay [7] is 0.4%.
